Screening data: PubChem, several laboratories
KCNK3 inh: human KCNK3 channel inhibition, primary screen; CHO-KCNK3 thallium flux, FluxOR fluorescence; stronger effect = lower value; O14649; hit rate 0.84% among 340,000; AID 602410; B-score at 10 µM;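 active means B-score under library mean minus 4 SD, starting fluorescence ratio at most library mean plus 5 SD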;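 further: more negative B-score means stronger inhibition of thallium flux through KCNK3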
KCC2 mod: modulators of human KCC2 chloride dependent transport; Q9H2X9; KCC2 cells, thallium flux FluoZin-2 fluorescence; B-score of Tl+ flux slope (higher = more flux/activation; lower = inhibition) at 10 µM; hit rate 2.2% among 190,000;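 active means thallium flux slope and its plate-corrected score both differing from the plate sample mean at a set confidence after two filtering rounds, in either direction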;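 further: slope of fluorescence scaled to starting intensity during 10 to 20 s after thallium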
hERG rescue: hERG (human) protection from proarrhythmic block; Q12809; CHO-hERG, FluxOR thallium flux, dofetilide IC70 present; activation (rescue from dofetilide block), less the hit threshold, % at 10 µM; hit rate 0.51% among 310,000;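 active means activation above the mean of controls blocked by dofetilide plus 5 SD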;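 further: thallium influx through hERG after potassium depolarization seen as dye fluorescence rise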
KCNQ1 inh: blocks the human KCNQ1 potassium channel. P51787. CHO-K1 KCNQ1, FluxOR thallium flux fluorescence; stronger effect = higher value. B-score at 10 µM. hit rate 1.3% among 310,000;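 active means compounds whose thallium flux B-score, printed positive for inhibition, exceeds three library SD while starting fluorescence stays within three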;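 further: channel opened by potassium depolarization with thallium stimulus after 20 min compound exposure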
Target sequence (P51787 whole entry, looked up): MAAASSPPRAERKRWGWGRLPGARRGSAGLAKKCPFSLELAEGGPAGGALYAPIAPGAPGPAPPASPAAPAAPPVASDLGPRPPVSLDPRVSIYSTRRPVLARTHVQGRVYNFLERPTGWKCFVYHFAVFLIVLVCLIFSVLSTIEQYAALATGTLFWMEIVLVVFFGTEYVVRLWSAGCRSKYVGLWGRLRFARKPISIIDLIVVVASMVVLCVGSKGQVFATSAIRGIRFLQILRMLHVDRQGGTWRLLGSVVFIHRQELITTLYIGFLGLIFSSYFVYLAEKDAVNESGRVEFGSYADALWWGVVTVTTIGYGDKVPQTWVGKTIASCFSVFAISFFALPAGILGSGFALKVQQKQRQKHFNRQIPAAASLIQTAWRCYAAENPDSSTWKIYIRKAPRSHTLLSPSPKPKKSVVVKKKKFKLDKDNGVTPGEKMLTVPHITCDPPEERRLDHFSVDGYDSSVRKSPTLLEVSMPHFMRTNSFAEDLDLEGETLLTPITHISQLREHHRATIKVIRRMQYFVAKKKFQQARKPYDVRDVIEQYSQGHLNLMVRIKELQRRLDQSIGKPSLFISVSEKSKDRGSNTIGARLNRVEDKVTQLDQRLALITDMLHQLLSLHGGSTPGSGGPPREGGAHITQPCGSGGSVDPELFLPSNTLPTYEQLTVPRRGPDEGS
KCNQ1 act: human KCNQ1 channel potentiation or activation; P51787; CHO-K1 KCNQ1, thallium flux FluxOR fluorescence; stronger effect = higher value; AID 2648; hit rate 0.35% among 310,000; B-score at 10 µM;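 active means fluorescence ratio B-score, a plate-corrected score, at least three library SD, with initial intensity B-score within 5 SD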
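System: Stable KCNQ1 CHO-K1 line | Incubation: 90 min dye loading and 20 min compound exposure, both at room temperature | Measure: Ratio B score | Medium: Assay buffer for compound exposure, DMSO matched across wells | Compound dosing: Single-concentration screen | Probe or stimulus: K+/Tl+ depolarizing stimulus | Measured by: Kinetic FluxOR fluorescence, 10 s baseline plus 110 s post-stimulus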
KCNK9 block: inhibitors of human KCNK9 two-pore domain potassium channel; Q9NPC2; HEK293 KCNK9, FluxOR thallium flux fluorescence; stronger effect = lower value; B-score at 10 µM; hit rate 1.2% among 310,000; AID 488922;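 active means ratio B-score over 3 SD below the library mean, with starting fluorescence within 5 SD of its mean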;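 further: negative B-score means less thallium flux so channel inhibition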
Starred values were filed as active, the others as inactive; i = inactive; · = no result given. An excerpt weighted towards active compounds, which were near 4.1% of everything screened.

SMILES	KCNK3 inh	KCC2 mod	hERG rescue	KCNQ1 inh	KCNQ1 act	KCNK9 block
O=C(N/C(=C/c1ccc2c(c1)OCO2)C(=O)N1CCOCC1)c1cccs1	i	1.5	8.2*	i	i	i
COC(=O)c1c(NC(=O)CSc2nnnn2-c2ccc3c(c2)OCO3)sc(C)c1C	i	-1.2	3	i	i	-6.9*
O=C(c1ccccc1Br)N1CCC(c2nc3ccccc3s2)CC1	i	1.2	-22	i	i	i
O=C(NC(=S)NCc1ccccc1)c1ccc(Br)o1	i	·	39*	i	59*	i
O=[N+]([O-])c1cccc(/C=C/c2nc3ccc([N+](=O)[O-])cc3[nH]2)c1	i	-0.81	-35	9*	i	i
Cc1cc(C(C#N)c2ccc(Cl)cc2)c(Cl)cc1NC(=O)c1cc(I)cc(I)c1O (centres undefined)	i	·	-26	i	8*	i
Cc1ccc(NS(=O)(=O)c2ccc(-n3cccn3)cc2)nc1	i	·	-4	i	i	i
O=C(N/N=C/c1cccs1)c1ccccn1	i	-0.086	-1	i	i	i
CCC1=C(OC(=O)N(CC)CC)N2C(=O)OC(=NCCc3c[nH]c4ccccc34)[C@]2(Cc2ccccc2)[C@H]2C1=CC[C@H]1C(=O)N(CC)C(=O)[C@H]12	i	-0.6	-11	i	i	-6.8*
O=C(COc1ccc2ccccc2c1)NNC(=O)C(=O)Nc1ccccc1	i	·	45*	i	35*	i
CCC(OC(=O)c1cccs1)C(=O)NCc1ccco1 (centres undefined)	i	0.072	51*	i	i	i
COC(=O)CSc1ccc(C#N)c(SCC(=O)OC)c1	i	-1.3	-6	i	i	i
C/C(CC(=O)Nc1c(C)cc(C)cc1C)=N\NC(=O)Cc1ccccc1	i	·	-5	i	i	i
COc1ccc(C2=NOC(C(=O)Nc3cc(C)on3)C2)cc1OC (centres undefined)	i	0.86	-7	i	i	i
Cc1ccc(NC(=S)Nc2ccc(S(=O)(=O)N3CCOCC3)cc2)cc1S(=O)(=O)N1CCOCC1	i	1	-13	7*	i	i
COc1ccc(C(C[N+](=O)[O-])c2c(-c3ccccc3)cc3ccccn23)cc1 (centres undefined)	i	-0.44	-11	8*	i	i
CC(C)C1Cc2c(sc3[nH]c(=S)n(Cc4ccccc4)c(=O)c23)CO1 (centres undefined)	i	19*	8.8*	i	26*	i
O=C(N[C@@H](Cc1ccccc1)C(=O)N1CCC2(CC1)NCCc1[nH]cnc12)c1cccc(Br)c1	i	·	-5	i	i	i
Oc1ccc(N2CCN(c3ncnc4sc(-c5ccccc5)cc34)CC2)cc1	i	-0.16	-6	i	i	i
CN(C(=O)/C(N=Nc1cccc(C(F)(F)F)c1)=C(\O)C(F)(F)F)c1ccccc1	i	·	-24	6*	i	i
O=C(/C(=C/O)N=Nc1ccccc1)c1ccc(Cl)cc1	i	0.35	-7	i	i	i
O=C(c1ccco1)N1CCN(C(=O)c2ccc(COc3ccc(Cl)cc3Cl)o2)CC1	i	-3.4*	-25	i	i	i
CCCCCN(C(=O)CCC(=O)OCC(=O)c1ccc(C(C)(C)C)cc1)c1c(N)n(CCCC)c(=O)[nH]c1=O	i	·	-11	i	i	i
CCCN1CCN(c2nc(-c3cccs3)nc3ccccc23)CC1	i	-0.16	-6	i	i	i
COC(=O)c1sc(NC(=O)/C=C/c2ccccc2Cl)nc1C	i	0.38	-20	i	i	i
CN1c2ccccc2C(C)(C)C12C=Nc1c(ccc3ccccc13)O2 (centres undefined)	i	-0.19	-11	i	i	i
COc1cccc(C(=O)NC(=S)Nc2ccc([N+](=O)[O-])cc2C)c1	i	6.6*	-10	i	i	i
CCc1ccc2c(c1)c(N=NC1=NC(=O)CS1)c(O)n2CC	i	·	7.7*	i	16*	i
CN(C)c1ncc(C2=C(Cl)C(=O)C(N3CCCC3)=C(Cl)C2=O)s1	i	-2	-46	7*	i	i
COc1ccc(CNS(=O)(=O)NCc2ccc(OC)c(OC)c2)cc1OC	i	-0.039	-7	i	i	i
